Molecules are shown by their SMILES. Calls of active or inactive are those of the source. No cut-off for these calls is given here.

For data set [1], the system named is A 172. Description: Cytotoxicity against human A172 cells after 72 hrs by XTT assay. The settings on record: A 172, 72 h. The class given is functional, cell-based. The procedure, abridged:
(§1)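 Cells seeded at 500 per well, incubated overnight, then exposed to increasing compound concentrations (0.1% DMSO final, DMSO control) in triplicate for 72 h. Activated XTT added; absorbance read at 450 nm with 630 nm background at start and after 4 h at 37 °C, 5% CO2. Change normalized to DMSO as % viability; IC50 from variable-slope sigmoidal fit; three independent measurements.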
On the technique in general: Formazan colour is commonly taken as a measure of viable cells.

Data set [2] concerns HeLa. Kind of data set: Effect on primary miR-21 expression levels in human HeLa cells at 10 uM after 48 hrs by qRT-PCR analysis. The class given is functional, cell-based. A digest of the protocol: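 HeLa cells were treated with 10 μM compound or DMSO (1% final) for 48 h, then RNA was isolated. 50 ng RNA was reverse-transcribed with iScript. TaqMan qPCR used pri-miR-21 and GAPDH primers. Triplicate Ct values were normalized to GAPDH and to DMSO controls by the 2−ΔΔCt method.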
(Quantitative PCR measures a nucleic acid by following its amplification.)

Data set [3] has as its system microRNA 21. Kind of data set: Inhibition of miR-21 RNA in human A498 cells assessed as increase in PTEN expression at 10 uM after 48 hrs by Western blot analysis relative to control. The format is cell-based. The procedure, abridged: (§2)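 A498 cells, 250,000 per well, treated with 10 μM compound or DMSO (0.1%) for 48 h and lysed in RIPA buffer. Lysates were run on 10% SDS-PAGE, transferred to PVDF, and probed with rabbit anti-PTEN, anti-PDCD4 and anti-GAPDH, then HRP secondary. Chemiluminescence densitometry was normalized to GAPDH, then to DMSO.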
On the technique in general: A western blot detects proteins with antibodies after separation by electrophoresis.

For data set [4], the system named is HCT-116. Description: Cytotoxicity against human HCT116 cells after 72 hrs by XTT assay. The class given is functional, cell-based. The settings on record: HCT-116, 72 h. The procedure, abridged: as §1
Data set [5] has as its system A549. Description: Decrease in mature miR-21 expression levels in human A549 cells at 10 uM after 48 hrs by qRT-PCR analysis. The format is functional, cell-based.
In data set [6] the test system is NIH3T3. Description: Potentiation of topotecan-induced cytotoxicity in mouse NIH/3T3 cells at 1 to 10 uM after 72 hrs by XTT assay. The settings on record: nih3t3, 72 h. The class given is cell-based. The procedure, abridged:
(§3)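 The chemotherapeutic agent (topotecan) was titrated while the miR-21 inhibitor was held at a fixed concentration, 0.1% DMSO final, in triplicate. Cells were seeded at 500 per well and treated after overnight attachment. After 72 h, XTT was read at 450 nm (630 nm background) at start and after 4 h. Signal normalized to DMSO; IC50 from variable-slope sigmoidal fit.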

Data set [7] concerns microRNA 21. Kind of data set: Inhibition of miR-21 RNA in human A498 cells assessed as potentiation of topotecan-induced apoptosis by measuring increase in caspase-3/7 activity at 10 uM after 24 hrs by Caspase-Glo 3/7 assay relative to control. Also noted: scale not given: the % may be the effect or the level left. The class given is cell-based. The procedure, abridged:
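A498 cells, 10,000 per well, treated after overnight attachment for 24 h with DMSO (0.1%), 400 nM topotecan, 10 μM inhibitor, or topotecan plus inhibitor at those levels. Caspase-3/7 activity read by Caspase-Glo 3/7 luminescence and normalized to DMSO. At least three independent experiments; unpaired t test.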

In data set [8] the test system is microRNA 21. Kind of data set: Inhibition of miR-21 RNA in human A498 cells assessed as potentiation of topotecan-induced inhibition of colony formation by measuring reduction in topotecan IC50 at 10 uM after 2 weeks by crystal violet staining-based microscopic analysis relative to topotecan alone. The class given is cell-based. A digest of the protocol:
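A498 cells, 10,000 per well, seeded in 0.45% low-melt agarose in DMEM over a 0.7% agarose base layer, containing increasing compound concentrations or DMSO (0.1% final), in triplicate. For combinations, the inhibitor was held at 10 μM. After 2 weeks, colonies were stained with 0.1% crystal violet and imaged by z-stack microscopy. Colony counts were normalized to DMSO; IC50 from sigmoidal fit.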

For data set [9], the target named is microRNA 21. Kind of data set: Inhibition of miR-21 RNA in human HeLa cells harboring miR-21 binding sequence in 3'-UTR of firefly luciferase gene assessed as increase in luciferase expression incubated for 48 hrs by Bright-Glo luciferase reporter gene assay. The format is cell-based. A digest of the protocol:
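HeLa-miR21-Luc stable line (miR-21 site in the firefly luciferase 3′-UTR), 1000 cells per well. Compound or DMSO (0.1% final) added after overnight attachment, in triplicate, for 48 h. Bright-Glo luminescence was normalized to XTT viability (450 nm) and expressed as fold change relative to DMSO. At least three independent experiments.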

For data set [10], the system named is microRNA 21. Description: Inhibition of miR-21 RNA in human A498 cells assessed as increase in PDCD4 expression at 10 uM after 48 hrs by Western blot analysis relative to control. The format is cell-based. A digest of the protocol:
as §2

Data set [11] concerns HeLa. Description: Inhibition of miR-182 RNA (unknown origin) transfected in human HeLa cells at 10 uM after 48 hrs by Bright-Glo luciferase reporter gene assay. The format is cell-based.
Data set [12] concerns microRNA 21. Kind of data set: Inhibition of miR-21 RNA in human A498 cells assessed as potentiation of topotecan-induced cytotoxicity after 72 hrs by XTT assay. The format is cell-based. The procedure, abridged:
as §3

A word on the IC50: it is the point on the concentration scale where inhibition reaches its midpoint. For orientation: EC50 means the concentration that produces a half-maximal response. Take `C#CCOc1ccc(-c2noc(-c3nnn(-c4cccc(/C(C)=N/O)c4)c3N)n2)cc1`: the IC50 in data set [1] was 4.6 µM; in data set [4] it was 5.9 µM. Moreover, the result in [2] and in data set [5] was inactive. For the same compound, the fold change (FC) in data set [3] was determined as 1.5; in [8] it was 27; in data set [10], 9.5. The Activity result in data set [6] is “Non-Toxic”; in data set [7], 512%. Moreover, the EC50 in data set [9] turned out to be 5.3 µM. For the same compound, the inhibition entry in data set [9] and in data set [12] was “Dose-dependent effect” in each case. Moreover, the inhibition result in [11] was “inactive”.

These data come from ChEMBL document CHEMBL4251758, “Small Molecule Inhibition of MicroRNA miR-21 Rescues Chemosensitivity of Renal-Cell Carcinoma to Topotecan” (J Med Chem, 2018).
